The target in series [1] is T1, PTP1B1-321 (Homo sapiens, UniProt P18031).
T1 sequence (P18031 1-321): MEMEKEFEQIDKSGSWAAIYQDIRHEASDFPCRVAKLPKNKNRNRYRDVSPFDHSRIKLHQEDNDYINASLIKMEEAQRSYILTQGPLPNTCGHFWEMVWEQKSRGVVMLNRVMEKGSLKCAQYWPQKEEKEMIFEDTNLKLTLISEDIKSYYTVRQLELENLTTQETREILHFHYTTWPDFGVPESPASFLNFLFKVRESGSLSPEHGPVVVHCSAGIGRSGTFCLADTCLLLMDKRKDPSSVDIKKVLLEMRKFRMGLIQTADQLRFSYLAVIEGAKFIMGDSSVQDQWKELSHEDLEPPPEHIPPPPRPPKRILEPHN
Description: Direct binding assay with [3H]-MSI-1436. The conditions noted are these: scintillation counting. The method in brief: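 Protein was captured on Ni-NTA beads (10 min, 25°C) and washed three times with buffer containing 150 mM NaCl. Bound ligand was measured by scintillation and bead-bound protein by BCA. Free ligand was calculated as total minus bound, for Scatchard analysis.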

The next series deals with T2, CFP-PTP1B1-321-YFP (Homo sapiens, UniProt P18031).
T2 sequence (P18031 1-321): T1 sequence (P18031 1-321)
Description: Intramolecular FRET titration. Format: binding. The settings on record: excitation at 440 nm, 0–5 μM MSI-1436.

Series [2] has as its target T3, PTP1B1-405 (Homo sapiens, UniProt P18031).
T3 sequence (P18031 1-405): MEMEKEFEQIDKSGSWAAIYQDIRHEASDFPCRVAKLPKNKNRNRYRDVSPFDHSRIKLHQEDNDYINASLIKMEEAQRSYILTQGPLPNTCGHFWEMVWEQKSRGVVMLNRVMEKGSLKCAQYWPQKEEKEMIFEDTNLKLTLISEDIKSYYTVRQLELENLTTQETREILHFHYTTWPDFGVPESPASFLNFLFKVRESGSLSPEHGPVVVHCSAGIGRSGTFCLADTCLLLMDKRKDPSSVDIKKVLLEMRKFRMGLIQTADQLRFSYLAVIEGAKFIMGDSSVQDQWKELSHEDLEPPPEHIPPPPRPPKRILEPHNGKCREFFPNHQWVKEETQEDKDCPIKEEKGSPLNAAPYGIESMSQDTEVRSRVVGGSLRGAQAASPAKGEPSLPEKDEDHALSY
Description: Gel filtration.

The next series concerns the target T4, PTP1B1-405 V370P (Homo sapiens, UniProt P18031, V370P).
T4 sequence (P18031 1-405 V370P): T3 sequence (P18031 1-405) with V370P
Description: PTP assay, helix α9′ point mutant. Format: biochemical. The settings on record: S372P, R373P versus wild type.

The target of the next series is T5, PTP1B1-405 L192A/S372P (Homo sapiens, UniProt P18031, L192A/S372P).
T5 sequence (P18031 1-405 L192A/S372P): T3 sequence (P18031 1-405) with L192A, S372P
As to the kind of experiment: PTP assay, double point mutant. Format: biochemical. The method in brief: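 Continuous fluorescence PTP assay with 10 nM purified PTP1B and 10 μM DiFMUP substrate. Emission at 450 nm was monitored for 20 minutes.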

Series [3] deals with PTP1B V370, S372 and R373 to alanine. Description: PTP assay, alanine point mutants. The settings on record: data not shown. Type of series: biochemical, human.
The target of series [4] is T3, PTP1B1-405. Description: Binding of recombinant protein to bead-immobilized compound. The conditions noted are these: in vitro. An outline of the steps: (§1)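 Beads were washed in the same buffer plus 0.01% NP-40 and 1% glycerol, then heat-eluted in SDS sample buffer. Eluates were run on 10% SDS-PAGE and stained with Coomassie or silver.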
Series [5] deals with T1, PTP1B1-321. Described as above. The settings on record: in vitro. An outline of the steps: as §1
The test system of the next series is 10A.B2 cells. As to the kind of experiment: Cell migration assay. Type of series: cell-based. The settings on record: 2D culture, similar extent to PTP1B-directed shRNA.
Series [6] has as its system panel of breast cancer cells. Description: Cell proliferation assay. Type of series: cell-based. The method in brief:
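Cells (1 × 10^4) per well were grown 12–96 hours in growth medium without or with test compound (2 and 5 μM). Proliferation was read by CellTiter-Glo luminescence.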

Series [7] concerns panel of breast cancer cells. Description: Annexin/PI staining. Format: cell-based. The conditions noted are these: cells sensitive to Lapatinib. The method in brief: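 Cells (1 × 10^5) plated in 6-well plates in growth medium, left untreated or given test compound at 2 and 5 μM. Stained with annexin and PI per kit instructions, then analysed by flow cytometry.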
For series [8], the system named is NDL2 mammary tumors and lung metastasis. As to the kind of experiment: NDL2 transgenic mouse model of breast cancer. Type of series: in vivo. An outline of the steps: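 NDL2 mice with palpable tumours were randomised to saline or test compound (5 or 10 mg/kg, 100 μl) i.p. every third day for 45 days, using freshly prepared solutions. Animals were killed after 45 d, and tumours were removed, counted and weighed. Whole lungs were sectioned, H&E-stained and scored for metastases. Groups had six animals; Student t-test was used.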

[9] abbreviates: 5 mg/kg intraperitoneally every third day, relative to control.

The text below walks through data of paper PMC4062594 (Nature chemical biology, 2014).

Numbering of substitutions follows the chain as printed. Entries after “also recorded” stand apart in the source; their conditions may differ.

On to `CC(C)[C@@H](CC[C@@H](C)[C@H]1CC[C@H]2[C@@H]3[C@H](O)C[C@H]4C[C@@H](NCCCNCCCCNCCCN)CC[C@]4(C)[C@H]3CC[C@]12C)OS(=O)(=O)O` [MSI-1436, Trodusquemine], for which the stoichiometry on PTP1B1-321 [1] is reported as 1 mol/mol. On CFP-PTP1B1-321-YFP, the FRET result is given as “did not result in FRET”. Further, at PTP1B1-405 [2], the “oligomerization of the phosphatase” value is “did not cause the phosphatase to oligomerize”. Moreover, on PTP1B1-405 [2] (in the presence of the inhibitor (~47k in the absence)), the “calculated molecular weight of PTP1B1-405” value is reported as ~ 43 k. For the same compound, on PTP1B1-405 V370P, the “increase of Ki by helix-destabilizing Pro mutations” value was 10–20 fold. Moreover, the “inhibition by MSI-1436” value on PTP1B1-405 L192A/S372P is recorded as “complete loss of inhibition; also recorded: insensitive to MSI-1436”. In addition, the “effect of alanine mutations on inhibition by MSI-1436” value in series [3] is given as “did not affect”. For the same compound, the “binding to bead-immobilized compound” value at PTP1B1-405 [4] is recorded as “bound”. In addition, the “binding to bead-immobilized compound” value on PTP1B1-321 [5] is “bound”. Moreover, the migration entry in the series on 10A.B2 cells is on record as “inhibited migration”. For the same compound, the “nature of effects (cytostatic versus cytotoxic)” value in [6] was “primarily cytostatic, rather than cytotoxic”. The proliferation entry in [6] (cells sensitive to Lapatinib, MSI-1436 2 and 5 μM) is given as “inhibited proliferation”. Further, the apoptosis entry in series [7] was “limited effect on apoptosis”. Further, in series [8] (setting [9]), the tumor number entry is on record as “marked decrease” and the tumor size entry is “marked decrease”. In addition, in series [8] (5 or 10 mg/kg intraperitoneally every third day), the lung metastasis entry is given as “essentially abrogated”.
